Measurements published in ChEMBL document CHEMBL2046398, “Optimization of (2,3-dihydro-1-benzofuran-3-yl)acetic acids: discovery of a non-free fatty acid-like, highly bioavailable G protein-coupled receptor 40/free fatty acid receptor 1 agonist as a glucose-dependent insulinotropic agent” (J Med Chem, 2012).

tested on: HepG2; experiment: Induction of apoptosis in human HepG2 cells assessed as caspase 3/7 activity at 30 uM after 1 day by CaspaseGlo assay relative to staurosporine; assay type: cell-based; conditions: hepg2, 24 h
Summary of the method: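 HepG2 cells were seeded at 2 × 10⁴ cells/well. They were exposed to compounds for 1 day in DMEM with 0.5% FBS, 2 mM L-glutamine and 1 mM pyruvate. Caspase-3/7 was read by Caspase-Glo luminescence, n = 3. Values are % = (RLU compound − RLU 1% DMSO)/(RLU 30 μM staurosporine − RLU 1% DMSO) × 100.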

Row | SMILES | Activity [%]
1 | Cc1cc(OCC2(C)COC2)cc(C)c1-c1cccc(COc2ccc3c(c2)OC[C@@H]3CC(=O)O)c1 | 20.9
2 | CCOCCOc1cc(C)c(-c2cccc(COc3ccc4c(c3)OCC4CC(=O)O)c2)c(C)c1 (racemic) | 3.2
3 | Cc1cc(OCCCN2CCCC2=O)cc(C)c1-c1cccc(COc2ccc3c(c2)OC[C@H]3CC(=O)O)c1 | 3.9
4 | Cc1cc(OCCCS(C)(=O)=O)cc(C)c1-c1cccc(COc2ccc3c(c2)OC[C@H]3CC(=O)O)c1 | -2.1
5 | Cc1c(C)c(-c2cccc(COc3ccc4c(c3)OC[C@H]4CC(=O)O)c2)c(C)c(C)c1OCCCS(C)(=O)=O | -1.1
6 | Cc1cc(OCC2(C)COC2)cc(C)c1-c1cccc(COc2ccc3c(c2)OC[C@H]3CC(=O)O)c1 | 21.1
7 | Cc1cc(OC2CCS(=O)(=O)CC2)c(F)c(C)c1-c1cccc(COc2ccc3c(c2)OC[C@H]3CC(=O)O)c1 | 7.9
8 | Cc1c(C)c(-c2cccc(COc3ccc4c(c3)OC[C@H]4CC(=O)O)c2)c(C)c(C)c1OC1CCS(=O)(=O)CC1 | 12.3

target: T1, Free fatty acid receptor 1 (Homo sapiens, UniProt O14842); experiment: Displacement of 3-[4-({2',6'-dimethyl-6-[(4-[3H])-phenylmethoxy]biphenyl-3-yl}methoxy)phenyl]propanoic acid from human GPR40 expressed in CHO cells after 90 mins by liquid scintillation counting in the presence of 0.2% BSA; assay type: cell-based; conditions: not given
T1 sequence (O14842 whole entry): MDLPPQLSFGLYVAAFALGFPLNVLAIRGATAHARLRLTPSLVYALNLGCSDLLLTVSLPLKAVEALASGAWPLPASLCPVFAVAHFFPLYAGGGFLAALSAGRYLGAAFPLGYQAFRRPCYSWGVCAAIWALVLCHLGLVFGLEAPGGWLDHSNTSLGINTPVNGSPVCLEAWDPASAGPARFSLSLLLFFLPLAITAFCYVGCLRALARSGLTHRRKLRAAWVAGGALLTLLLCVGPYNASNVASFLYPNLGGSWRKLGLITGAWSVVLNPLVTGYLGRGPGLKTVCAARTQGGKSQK
Summary of the method: (§1)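 Membranes came from CHO lines stably expressing human or rat GPR40/FFA1. Assay buffer was 25 mmol/L Tris-HCl pH 7.5 with 5 mmol/L EDTA, protease inhibitors, 0.05% CHAPS and 0.2% fatty-acid-free BSA. Compounds competed with 2 or 6 nmol/L tritiated phenylpropanoic acid ligand for 90 min at room temperature. Bound ligand was filtered and counted by scintillation. Nonspecific binding used 10 μmol/L unlabeled ligand. IC50 was converted to Ki by Cheng–Prusoff using the measured Kd.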

Row | SMILES | Ki [nM]
9 | Cc1cc(OCC2(C)COC2)cc(C)c1-c1cccc(COc2ccc3c(c2)OC[C@@H]3CC(=O)O)c1 | 270
10 | Cc1cc(OCCCN2CCCC2=O)cc(C)c1-c1cccc(COc2ccc3c(c2)OC[C@H]3CC(=O)O)c1 | 31
11 | Cc1c(C)c(-c2cccc(COc3ccc4c(c3)OC[C@H]4CC(=O)O)c2)c(C)c(C)c1OCCCS(C)(=O)=O | 33
12 | Cc1cc(OCC2(C)COC2)cc(C)c1-c1cccc(COc2ccc3c(c2)OC[C@H]3CC(=O)O)c1 | 25
13 | Cc1cc(OC2CCS(=O)(=O)CC2)c(F)c(C)c1-c1cccc(COc2ccc3c(c2)OC[C@H]3CC(=O)O)c1 | 31
14 | Cc1c(C)c(-c2cccc(COc3ccc4c(c3)OC[C@H]4CC(=O)O)c2)c(C)c(C)c1OC1CCS(=O)(=O)CC1 | 40

target: Free fatty acid receptor 1 (Rattus norvegicus, UniProt Q8K3T4); experiment: Displacement of 3-[4-({2',6'-dimethyl-6-[(4-[3H])-phenylmethoxy]biphenyl-3-yl}methoxy)phenyl]propanoic acid from rat GPR40 expressed in CHO cells after 90 mins by liquid scintillation counting in the presence of 0.2%BSA; assay type: cell-based; conditions: not given; summary of the method: as §1
Sequence (Q8K3T4 whole entry): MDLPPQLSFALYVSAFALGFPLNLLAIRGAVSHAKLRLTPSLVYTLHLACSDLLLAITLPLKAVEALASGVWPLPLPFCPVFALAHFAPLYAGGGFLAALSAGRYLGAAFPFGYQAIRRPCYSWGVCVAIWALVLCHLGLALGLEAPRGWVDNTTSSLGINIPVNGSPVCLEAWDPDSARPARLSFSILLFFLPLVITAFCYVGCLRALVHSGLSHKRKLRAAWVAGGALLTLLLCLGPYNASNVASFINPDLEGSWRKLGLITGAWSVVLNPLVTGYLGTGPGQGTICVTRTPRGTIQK

Row | SMILES | Ki [nM]
15 | Cc1cc(OCC2(C)COC2)cc(C)c1-c1cccc(COc2ccc3c(c2)OC[C@@H]3CC(=O)O)c1 | 2200
16 | CCOCCOc1cc(C)c(-c2cccc(COc3ccc4c(c3)OCC4CC(=O)O)c2)c(C)c1 (racemic) | 300
17 | Cc1cc(OCCCN2CCCC2=O)cc(C)c1-c1cccc(COc2ccc3c(c2)OC[C@H]3CC(=O)O)c1 | 170
18 | Cc1c(C)c(-c2cccc(COc3ccc4c(c3)OC[C@H]4CC(=O)O)c2)c(C)c(C)c1OCCCS(C)(=O)=O | 120
19 | Cc1cc(OCC2(C)COC2)cc(C)c1-c1cccc(COc2ccc3c(c2)OC[C@H]3CC(=O)O)c1 | 110
20 | Cc1cc(OC2CCS(=O)(=O)CC2)c(F)c(C)c1-c1cccc(COc2ccc3c(c2)OC[C@H]3CC(=O)O)c1 | 270
21 | Cc1c(C)c(-c2cccc(COc3ccc4c(c3)OC[C@H]4CC(=O)O)c2)c(C)c(C)c1OC1CCS(=O)(=O)CC1 | 400

target: T1, Free fatty acid receptor 1; experiment: Agonist activity at human GP40 receptor expressed in CHO cells assessed as increase in intracellular calcium level for 90 secs by FLIPR assay in the presence of 0.1% BSA; assay type: functional, cell-based; conditions: not given

Row | SMILES | EC50 [nM]
22 | Cc1cc(OCC2(C)COC2)cc(C)c1-c1cccc(COc2ccc3c(c2)OC[C@@H]3CC(=O)O)c1 | 270
23 | Cc1cc(OCCCN2CCCC2=O)cc(C)c1-c1cccc(COc2ccc3c(c2)OC[C@H]3CC(=O)O)c1 | 17
24 | Cc1c(C)c(-c2cccc(COc3ccc4c(c3)OC[C@H]4CC(=O)O)c2)c(C)c(C)c1OCCCS(C)(=O)=O | 18
25 | Cc1cc(OCC2(C)COC2)cc(C)c1-c1cccc(COc2ccc3c(c2)OC[C@H]3CC(=O)O)c1 | 18
26 | Cc1cc(OC2CCS(=O)(=O)CC2)c(F)c(C)c1-c1cccc(COc2ccc3c(c2)OC[C@H]3CC(=O)O)c1 | 19
27 | Cc1c(C)c(-c2cccc(COc3ccc4c(c3)OC[C@H]4CC(=O)O)c2)c(C)c(C)c1OC1CCS(=O)(=O)CC1 | 29

tested on: not listed separately; experiment: Lipophilicity, log D of the compound at pH 7.4 by HPLC analysis; assay type: physicochemical; conditions: buffer
Summary of the method: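 Log D at pH 7.4 was estimated from HPLC relative retention time against standard compounds.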

Row | SMILES | logD
28 | Cc1cc(OCC2(C)COC2)cc(C)c1-c1cccc(COc2ccc3c(c2)OC[C@@H]3CC(=O)O)c1 | 3.88
29 | CCOCCOc1cc(C)c(-c2cccc(COc3ccc4c(c3)OCC4CC(=O)O)c2)c(C)c1 (racemic) | 3.83
30 | Cc1cc(OCCCN2CCCC2=O)cc(C)c1-c1cccc(COc2ccc3c(c2)OC[C@H]3CC(=O)O)c1 | 3.22
31 | Cc1cc(OCCCS(C)(=O)=O)cc(C)c1-c1cccc(COc2ccc3c(c2)OC[C@H]3CC(=O)O)c1 | 2.58
32 | Cc1c(C)c(-c2cccc(COc3ccc4c(c3)OC[C@H]4CC(=O)O)c2)c(C)c(C)c1OCCCS(C)(=O)=O | 3.12
33 | Cc1cc(OCC2(C)COC2)cc(C)c1-c1cccc(COc2ccc3c(c2)OC[C@H]3CC(=O)O)c1 | 3.88
34 | Cc1cc(OC2CCS(=O)(=O)CC2)c(F)c(C)c1-c1cccc(COc2ccc3c(c2)OC[C@H]3CC(=O)O)c1 | 2.95
35 | Cc1c(C)c(-c2cccc(COc3ccc4c(c3)OC[C@H]4CC(=O)O)c2)c(C)c(C)c1OC1CCS(=O)(=O)CC1 | 3.35

target: T1, Free fatty acid receptor 1; experiment: Agonist activity at human GP40 receptor expressed in CHO cells assessed as increase in intracellular calcium level at 10 uM for 90 secs by FLIPR assay in the presence of 0.1% BSA relative to gamma-linolenic acid; assay type: functional, cell-based; conditions: not given
Summary of the method: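 CHO dhfr cells stably expressing human GPR40/FFA1 (NM_005303) plated overnight at 37 °C, 5% CO₂, then loaded 60 min at 37 °C with Fluo 4 AM (2.5 μg/mL), 2.5 mmol/L probenecid and 0.1% fatty acid-free BSA. Ca²⁺ rise after compound addition read on FLIPR Tetra for 90 s. Activity = (test − vehicle)/(10 μM γ-linolenic acid − vehicle) × 100.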

Row | SMILES | Efficacy [%]
36 | Cc1cc(OCC2(C)COC2)cc(C)c1-c1cccc(COc2ccc3c(c2)OC[C@@H]3CC(=O)O)c1 | 103
37 | CCOCCOc1cc(C)c(-c2cccc(COc3ccc4c(c3)OCC4CC(=O)O)c2)c(C)c1 (racemic) | 103
38 | Cc1cc(OCCCN2CCCC2=O)cc(C)c1-c1cccc(COc2ccc3c(c2)OC[C@H]3CC(=O)O)c1 | 107
39 | Cc1c(C)c(-c2cccc(COc3ccc4c(c3)OC[C@H]4CC(=O)O)c2)c(C)c(C)c1OCCCS(C)(=O)=O | 104
40 | Cc1cc(OCC2(C)COC2)cc(C)c1-c1cccc(COc2ccc3c(c2)OC[C@H]3CC(=O)O)c1 | 103
41 | Cc1cc(OC2CCS(=O)(=O)CC2)c(F)c(C)c1-c1cccc(COc2ccc3c(c2)OC[C@H]3CC(=O)O)c1 | 104
42 | Cc1c(C)c(-c2cccc(COc3ccc4c(c3)OC[C@H]4CC(=O)O)c2)c(C)c(C)c1OC1CCS(=O)(=O)CC1 | 104
